From ChEMBL document CHEMBL1121573, “2-(Aminomethyl)phenols, a new class of saluretic agents. 1. Effects of nuclear substitution” (J Med Chem, 1980)

Legend:
[1] = tested on: Canis familiaris; experiment: Compound administered intravenously at a dose of 5 mg/kg was evaluated for salidiuretic activity measured as sodium ion excretion in Dog; Value ranges from 0-99; type: ADME, organism-based, Canis lupus familiaris, Urine; design: dose 5 mg/kg, route intravenous; conditions: in vivo, iv
Procedure, shortened: (§1)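 Conditioned female mongrel dogs, postabsorptive, water-loaded (500 mL po) 1 h before sodium pentobarbital anesthesia (30 mg/kg iv). Bladder catheter; creatinine 4 g sc; phosphate–mannitol buffer pH 7.4 infused (3.0 mL/min) throughout. […] Urine Na+ measured; response scored 0–6.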

[2] = tested on: Rattus norvegicus; experiment: Evaluated for salidiuretic activity measured as sodium ion excretion in Rat, administered orally at a dose of 50 mg/kg; type: functional, Urine; design: unit not given beside the values; conditions: route oral
Procedure, shortened: (§2)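 Female Charles-River rats (150–170 g), overnight on sugar diet with water ad libitum. Compound dissolved in DMF, diluted with water containing Tween 80 (final 4% DMF), given po in 5.0 mL; concurrent vehicle placebo. Three rats per metabolism cage; 0–5 h urine analysed for Na+, K+, Cl-. Values: mequiv × 100 per cage, geometric means of three cages per dose; scored 0–6 by Na+.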

[3] = tested on: Rattus norvegicus; experiment: Compound administered orally at a dose of 81 mg/kg was evaluated for salidiuretic activity measured as sodium ion excretion in Rat; type: ADME, organism-based, Urine; design: dose 81 mg/kg, route oral; unit not given beside the values; conditions: in vivo, po; procedure, shortened: as §2
[4] = Compound administered orally at a dose of 5 mg/kg was evaluated for salidiuretic activity measured as sodium ion excretion in Rat; type: organism-based; design: dose 5 mg/kg; conditions: Urine; procedure, shortened: as §2
[5] = tested on: Canis familiaris; experiment: Compound administered intravenously at a dose of 5 mg/kg was evaluated for salidiuretic activity measured as sodium ion excretion in Dog; Value ranges from 600-799; type: ADME, organism-based, Canis lupus familiaris, Urine; design: dose 5 mg/kg, route intravenous; unit not given beside the values; conditions: in vivo, iv; procedure, shortened: as §1
[6] = Evaluated for salidiuretic activity measured as sodium ion excretion in Rat, administered orally at a dose of 16.5 mg/kg; type: organism-based; design: dose 16.5 mg/kg; conditions: Urine; procedure, shortened: as §2
[7] = tested on: Rattus norvegicus; experiment: Compound administered orally at a dose of 1 mg/kg was evaluated for salidiuretic activity measured as sodium ion excretion in Rat; conditions: in vivo, po
[8] = tested on: Canis familiaris; experiment: Compound administered intravenously was evaluated for salidiuretic activity measured as sodium ion excretion in Dog; type: ADME, organism-based, Canis lupus familiaris, Urine; design: unit not given beside the values; conditions: in vivo, iv; procedure, shortened: as §1
[9] = tested on: Canis familiaris; experiment: Compound administered intravenously was evaluated for salidiuretic activity measured as sodium ion excretion in Dog; Value ranges from 100-299; type: ADME, organism-based, Canis lupus familiaris, Urine; conditions: in vivo, iv; procedure, shortened: as §1
[10] = tested on: Canis familiaris; experiment: Compound administered intravenously at a dose of 5 mg/kg was evaluated for salidiuretic activity measured as sodium ion excretion in Dog; type: ADME, organism-based, Canis lupus familiaris, Urine; design: dose 5 mg/kg, route intravenous; conditions: in vivo, iv; procedure, shortened: as §1
[11] = tested on: Canis familiaris; experiment: Compound administered intravenously at a dose of 5 mg/kg was evaluated for salidiuretic activity measured as sodium ion excretion in Dog; Value ranges from 400-599; type: ADME, organism-based, Canis lupus familiaris, Urine; design: dose 5 mg/kg, route intravenous; conditions: in vivo, iv; procedure, shortened: as §1
[12] = tested on: Canis familiaris; experiment: Compound administered intravenously was evaluated for salidiuretic activity measured as sodium ion excretion in Dog; Value ranges from 600-799; type: ADME, organism-based, Canis lupus familiaris, Urine; conditions: in vivo, iv; procedure, shortened: as §1
[13] = tested on: Canis familiaris; experiment: Compound administered intravenously was evaluated for salidiuretic activity measured as sodium ion excretion in Dog; Value ranges from 400-599; type: ADME, organism-based, Canis lupus familiaris, Urine; conditions: in vivo, iv; procedure, shortened: as §1
[14] = tested on: Canis familiaris; experiment: Compound administered intravenously was evaluated for salidiuretic activity measured as sodium ion excretion in Dog; Value ranges from 250-399; type: ADME, organism-based, Canis lupus familiaris, Urine; conditions: in vivo, iv; procedure, shortened: as §1
[15] = tested on: Canis familiaris; experiment: Compound administered intravenously was evaluated for salidiuretic activity measured as sodium ion excretion in Dog; Value ranges from 100-249; type: ADME, organism-based, Canis lupus familiaris, Urine; conditions: in vivo, iv; procedure, shortened: as §1
[16] = tested on: Canis familiaris; experiment: Compound administered intravenously at a dose of 5 mg/kg was evaluated for salidiuretic activity measured as sodium ion excretion in Dog; Value ranges from 600- 799; type: ADME, organism-based, Canis lupus familiaris, Urine; design: dose 5 mg/kg, route intravenous; conditions: in vivo, iv; procedure, shortened: as §1

CCCCc1ccc(O)c(CN)c1.Cl
Diuretic activity [1]: 0
Diuretic activity [2]: <0.3
Diuretic activity [3]: < 0.3

COc1c(Cl)c(OC)c(CN)c(O)c1Br.Cl
Diuretic activity [2]: 3.6
Diuretic activity [4]: 2.6
Diuretic activity [5]: 600
Diuretic activity [6]: 3.3
Diuretic activity [7]: 0.7

Cc1c(Cl)c(C)c(CN)c(O)c1Br.Cl
Diuretic activity [8]: > 900

Cc1cc(O)c(CN)c(C)c1Cl.Cl
Diuretic activity [9]: 100

CC(C)(C)c1cc(Br)c(O)c(CN)c1.Cl
Diuretic activity [10]: > 900
Diuretic activity [2]: 3.9
Diuretic activity [4]: 3.6
Diuretic activity [6]: 4.2
Diuretic activity [7]: 2.1

C=C(CC)C(=O)c1ccc(OCC(=O)O)c(Cl)c1Cl [ETHACRYNIC ACID]
Diuretic activity [10]: > 900
Diuretic activity [2]: <0.3
Diuretic activity [3]: < 0.3

CC(C)Cc1cc(Cl)c(O)c(CN)c1.Cl
Diuretic activity [11]: 400
Diuretic activity [2]: 2.4
Diuretic activity [4]: 0.5
Diuretic activity [6]: 1.4

CSc1cc(C(C)(C)C)cc(CN)c1O.Cl
Diuretic activity [2]: 3.6
Diuretic activity [4]: 2.6
Diuretic activity [5]: 600
Diuretic activity [6]: 3.3
Diuretic activity [7]: 0.7

Br.Cc1c(C)c(Cl)c(Cl)c(CN)c1O
Diuretic activity [8]: > 900

Cl.NCc1cc(F)cc(Cl)c1O
Diuretic activity [1]: 0

Cc1c(C)c(Cl)c(O)c(CN)c1C.Cl
Diuretic activity [12]: 600

CCC(C)c1cc(I)c(O)c(CN)c1.Cl (stereo unspecified)
Diuretic activity [10]: > 900
Diuretic activity [2]: 2.4
Diuretic activity [4]: 0.5
Diuretic activity [3]: 2.9
Diuretic activity [6]: 1.4

Cl.NCc1cc(C2CCCCC2)cc(Cl)c1O
Diuretic activity [13]: 400

COc1cc(Cl)c(OC)c(CN)c1O.Cl
Diuretic activity [14]: 250

COc1c(C)c(OC)c(CN)c(O)c1Cl
Diuretic activity [14]: 250

Cl.NCc1c(O)cc(Cl)c(Cl)c1Cl
Diuretic activity [11]: 400
Diuretic activity [2]: 3.3
Diuretic activity [4]: 1.4
Diuretic activity [6]: 2.7

CCc1cc(CN)c(O)c(CN)c1.Cl
Diuretic activity [1]: 0

C=CCc1cc(CN)c(O)c(OC)c1.Cl
Diuretic activity [2]: 2.4
Diuretic activity [4]: 0.5
Diuretic activity [3]: 2.9
Diuretic activity [5]: 600
Diuretic activity [6]: 1.4

CCC(C)(C)c1cc(Cl)c(O)c(CN)c1.Cl
Diuretic activity [2]: 2.4
Diuretic activity [4]: 0.5
Diuretic activity [3]: 2.9
Diuretic activity [5]: 600
Diuretic activity [6]: 1.4

CC(C)(C)c1ccc(O)c(CN)c1.Cl
Diuretic activity [1]: 0
Diuretic activity [2]: 1.2
Diuretic activity [4]: 0.3
Diuretic activity [3]: 1.5
Diuretic activity [6]: 0.5

Cc1cc(Cl)c(O)c(CN)c1Cl.Cl
Diuretic activity [13]: 400

CCc1c(Cl)cc(CN)c(O)c1Cl.Cl
Diuretic activity [11]: 400
Diuretic activity [2]: 1.8
Diuretic activity [4]: 0.4
Diuretic activity [3]: 2.4
Diuretic activity [6]: 0.6

CC(C)c1cc(Cl)c(O)c(CN)c1.Cl
Diuretic activity [10]: > 900
Diuretic activity [2]: 3.6
Diuretic activity [4]: 2.6
Diuretic activity [6]: 3.3
Diuretic activity [7]: 0.7

CC(C)c1cc(I)c(O)c(CN)c1.Cl
Diuretic activity [2]: 3.6
Diuretic activity [4]: 2.6
Diuretic activity [5]: 600
Diuretic activity [6]: 3.3
Diuretic activity [7]: 0.7

CCCC(=O)c1cc(C)c(O)c(CN)c1.Cl
Diuretic activity [15]: 100

CCc1ccc(O)c(CN)c1.Cl
Diuretic activity [2]: 1.2
Diuretic activity [4]: 0.3
Diuretic activity [3]: 1.5
Diuretic activity [15]: 100
Diuretic activity [6]: 0.5

Cl.NCc1c(O)c(C(F)(F)F)cc(Cl)c1Cl
Diuretic activity [11]: 400
Diuretic activity [2]: 3.3
Diuretic activity [4]: 1.4
Diuretic activity [6]: 2.7

Cc1cc(C(C)(C)C)cc(CN)c1O.Cl
Diuretic activity [12]: 600

COc1c(C(C)(C)C)cc(Cl)c(O)c1CN.Cl
Diuretic activity [14]: 250

CC(C)(C)c1cc(O)c(CN)c(C(C)(C)C)c1.Cl
Diuretic activity [1]: 0

CCCc1cc(I)c(O)c(CN)c1.Cl
Diuretic activity [2]: 1.8
Diuretic activity [4]: 0.4
Diuretic activity [3]: 2.4
Diuretic activity [16]: 600
Diuretic activity [6]: 0.6

CCOc1cc(Cl)c(O)c(CN)c1.Cl
Diuretic activity [14]: 250

CC1(c2cc(I)c(O)c(CN)c2)CCCC1.Cl
Diuretic activity [13]: 400

Cc1c(Cl)cc(Cl)c(O)c1CN.Cl
Diuretic activity [8]: > 900

Cc1cc(Cl)c(O)c(CN)c1C.Cl
Diuretic activity [11]: 400
Diuretic activity [2]: 2.4
Diuretic activity [4]: 0.5
Diuretic activity [3]: 2.9
Diuretic activity [6]: 1.4

Cc1cc(Cl)c(Cl)c(CN)c1O.Cl
Diuretic activity [14]: 250

CCCc1cc(Cl)c(O)c(CN)c1.Cl
Diuretic activity [10]: > 900
Diuretic activity [2]: 3.3
Diuretic activity [4]: 1.4
Diuretic activity [6]: 2.7

Cc1c(Cl)cc(I)c(O)c1CN.Cl
Diuretic activity [2]: 2.4
Diuretic activity [4]: 0.5
Diuretic activity [3]: 2.9
Diuretic activity [5]: 600
Diuretic activity [6]: 1.4

CCSc1cc(C(C)(C)C)cc(CN)c1O.Cl
Diuretic activity [11]: 400
Diuretic activity [2]: 1.2
Diuretic activity [4]: 0.3
Diuretic activity [3]: 1.5
Diuretic activity [6]: 0.5

Cc1c(Cl)cc(C(C)C)c(O)c1CN.Cl
Diuretic activity [15]: 100

CCCCCC(C)c1cc(C)c(O)c(CN)c1.Cl (stereo unspecified)
Diuretic activity [14]: 250

Cl.NCc1cc(-c2ccccc2)cc(Cl)c1O
Diuretic activity [14]: 250

Cc1c(C)c(Cl)c(C)c(CN)c1O.Cl
Diuretic activity [12]: 600

CCOc1c(Cl)c(O)c(CN)c(OCC)c1Cl.Cl
Diuretic activity [1]: 0
Diuretic activity [2]: 2.4
Diuretic activity [4]: 0.5
Diuretic activity [3]: 2.9
Diuretic activity [6]: 1.4

Cc1cc(C)c(CN)c(O)c1.Cl
Diuretic activity [1]: 0
Diuretic activity [2]: <0.2
Diuretic activity [3]: < 0.3
Diuretic activity [7]: 1

CC(=O)c1cc(C(C)(C)C)cc(CN)c1O.Cl
Diuretic activity [14]: 250

CCOC(=O)c1cc(Cl)c(O)c(CN)c1.Cl
Diuretic activity [15]: 100

Br.Cc1c(C)c(CN)c(O)c(Cl)c1Cl
Diuretic activity [2]: 3.6
Diuretic activity [4]: 2.6
Diuretic activity [5]: 600
Diuretic activity [6]: 3.3
Diuretic activity [7]: 0.7

COc1cc(O)c(CN)c(OC)c1Cl.Cl
Diuretic activity [9]: 100
